Bioassay records as filed in PubChem BioAssay.
ERAP1 inh: human ERAP1 aminopeptidase inhibitors, primary screen, biochemical, single point, plate reader. recombinant ERAP1, Leu-AMC fluorescence, 60 min. inhibition, % at 10.7 µM. actives 0.15% (n = 340,000). AID 652197, 2013;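 active = mean replicate inhibition of at least 30%, or all replicates individually reaching that 30% level; inactive = mean below 30% and not every replicate reaching it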;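 also: 0% = neutral control wells and 100% = L-leucinethiol positive control wells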
rRNA inh HTS: reduced GFP signal of wild-type E. coli, primary screen, bacterial rRNA inhibitor project, GFP/RFP fluorescence, OD600, single point. E. coli WT GFP vs humanized-ribosome RFP mutants, 24 h; active compounds read low; DMSO median 0, no signal -100. GFP signal change (wild-type ribosome), % (test concentration not listed). actives 1.6% (n = 350,000);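 active = significant combined selectivity score with lowered wild-type GFP, culture density cut under 30%, mutant RFP and density less affected; inactive = any of these conditions unmet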
E-sel inducer: E-selectin induction in HUVECs, primary screen, imaging, HUVEC, immunofluorescence imaging, single point; P16581; normalized: neutral wells 0, TNF-alpha wells 100; activation, % at 7.58 µM; actives 0.37% (n = 260,000);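 active = mean E-selectin-positive cell signal at least 10% of the positive control, reached in at least 60% of replicates, without over 20% cell loss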
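Assay system: HUVEC, human umbilical vein endothelial cells / Amount: 3,000 HUVEC/well / Controls: TNF-alpha positive control, DMSO neutral control / Compound dosing: single concentration / Medium: EGM-2 over gelatin coat / Evaluation: percent E-selectin-positive cells / Signal: immunofluorescence imaging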
AF4-AF9 inh: inhibitors of AF4 peptide binding to AF9, primary screen, biochemical, AlphaScreen, biotin-AF4 peptide, FLAG-AF9, single point; inhibition, % at 10 µM; actives 0.47% (n = 350,000); AID 651704, 2012;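 active = every replicate reaching a set inhibition limit, whatever the replicate mean, cut at about 25% in these data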;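 also: 0% = plate neutral control median and 100% = total signal loss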
Target sequence (P42568 whole entry, looked up): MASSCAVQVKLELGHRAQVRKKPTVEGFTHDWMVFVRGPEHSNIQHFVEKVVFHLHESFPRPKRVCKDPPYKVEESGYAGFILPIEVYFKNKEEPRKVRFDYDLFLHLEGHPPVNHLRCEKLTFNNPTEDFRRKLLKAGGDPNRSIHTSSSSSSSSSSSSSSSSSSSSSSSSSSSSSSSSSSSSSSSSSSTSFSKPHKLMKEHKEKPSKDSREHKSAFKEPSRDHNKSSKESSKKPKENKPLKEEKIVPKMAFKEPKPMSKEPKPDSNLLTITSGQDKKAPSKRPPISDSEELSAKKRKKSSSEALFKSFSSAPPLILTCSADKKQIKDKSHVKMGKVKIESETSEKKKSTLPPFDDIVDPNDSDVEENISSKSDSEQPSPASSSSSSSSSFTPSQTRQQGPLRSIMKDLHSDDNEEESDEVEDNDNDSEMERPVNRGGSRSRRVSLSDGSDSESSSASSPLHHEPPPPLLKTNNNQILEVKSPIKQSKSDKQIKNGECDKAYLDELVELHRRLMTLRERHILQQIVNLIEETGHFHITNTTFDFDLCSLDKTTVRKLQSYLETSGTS
S100A4 MyoIIA: inhibitors of S100A4-myosin IIA peptide binding, primary screen, biochemical, fluorescence polarization, TAMRA-MyoIIA peptide; actives 0.14% (n = 360,000); inhibition, % at 10.7 µM; AID 652163, 2013; Protein S100-A4 (Homo sapiens), P26447;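 active = mean inhibition of at least 70% across replicates, with every replicate also reaching that level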
Target sequence (P26447 whole entry, looked up): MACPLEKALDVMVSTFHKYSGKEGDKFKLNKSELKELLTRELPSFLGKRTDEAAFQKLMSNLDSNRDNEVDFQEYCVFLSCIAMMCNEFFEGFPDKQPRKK
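Assay system: human S100A4 monomer with TAMRA-labelled myosin IIA peptide / Buffer or medium: Calcium-containing HEPES buffer, pH 7.2 / Reagent: TAMRA-labelled myosin IIA heavy-chain peptide probe, 5 nM / Compound: one dose per compound / Timing: polarization read 5 min after assay mix addition, stable 5–60 min / Benchmarks: neutral control DMSO, positive control TFP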
SIRT5 block: SIRT5 desuccinylase inhibitors, primary screen, biochemical, fluorescence imaging, single point, set 5; NAD-dependent protein deacylase sirtuin-5, mitochondrial (Homo sapiens), Q9NXA8; inhibition, % at 15 µM; AID 652115, 2013; actives 1.1% (n = 330,000); Purified SirT5, succinyl-peptide AMC, trypsin-coupled fluorescence; in the data active = inhibition above about 15%
Starred values were filed as active, the others as inactive; ! = not active in a repeat. Hits are enriched below; roughly 3.4% of the tested compounds scored in any of these assays.

Results for CCOC(=O)/C(=N\Nc1ncnc2ccccc12)c1ccc(C)cc1 ?
ERAP1 inh: 4; rRNA inh HTS: 3; E-sel inducer: 1; AF4-AF9 inh: 42*; S100A4 MyoIIA: 19; SIRT5 block: 5

How did CCNc1nc(NC(C)(C)C)nc(Oc2ccc(=O)n(-c3ccccc3)n2)n1 do in these assays?
ERAP1 inh: 1; rRNA inh HTS: 3; E-sel inducer: 43*; AF4-AF9 inh: -1; S100A4 MyoIIA: 1; SIRT5 block: 0

How did Cc1ccc2nc(NC3=NC(CC(=O)O)C(=O)N3)nc(C)c2c1 (centres undefined) do in these assays?
ERAP1 inh: -8; rRNA inh HTS: 20; E-sel inducer: -2; AF4-AF9 inh: -10; S100A4 MyoIIA: -8; SIRT5 block: 44*

What do the screens show for `CN(C)CCN(Cc1cccs1)S(=O)(=O)c1csc(C(N)=O)c1`?
ERAP1 inh: -2; rRNA inh HTS: 3; E-sel inducer: 1; AF4-AF9 inh: -1; S100A4 MyoIIA: -5; SIRT5 block: 33*

What do the screens show for `COc1ccc(-c2cn3cc(C)ccc3n2)cc1Br`?
ERAP1 inh: -5; rRNA inh HTS: -2; AF4-AF9 inh: 11; S100A4 MyoIIA: -1; SIRT5 block: -2

How did CCN(CC)CCCN=C1N[C@@H](c2ccccc2)C(C(=O)OC)=C(C)N1CC do in these assays?
ERAP1 inh: 63*; rRNA inh HTS: 23; E-sel inducer: 0; AF4-AF9 inh: -5; S100A4 MyoIIA: -2; SIRT5 block: -2

Results for C[C@@H](O)C#Cc1ccc([C@H]2[C@H](CO)N3CCCCN(CC4CC4)C[C@@H]23)cc1 ?
ERAP1 inh: 0; rRNA inh HTS: 5; E-sel inducer: 0; AF4-AF9 inh: 7; S100A4 MyoIIA: -1; SIRT5 block: 21*

How did Oc1ccc(N=Nc2ccc3ccccc3c2)cc1 do in these assays?
ERAP1 inh: 2; rRNA inh HTS: -52; E-sel inducer: 1; AF4-AF9 inh: 26*; S100A4 MyoIIA: -2; SIRT5 block: 14

Results for O=C(Oc1ccc(F)cc1)c1ccc2c(=O)n3c(nc2c1)CCC3 ?
ERAP1 inh: 32*; rRNA inh HTS: 0; E-sel inducer: 3; AF4-AF9 inh: -4; S100A4 MyoIIA: -1; SIRT5 block: -1

Results for C[C@@H]1CN([C@@H](C)CO)S(=O)(=O)c2ccc(C#CC3CCCC3)cc2O[C@H]1CN(C)C(=O)Cc1ccccc1 ?
ERAP1 inh: 2; rRNA inh HTS: 0; E-sel inducer: 0; AF4-AF9 inh: -4; S100A4 MyoIIA: -9; SIRT5 block: 2

How did COc1ccc2c3c(n(C)c2c1)[C@H](CO)N(Cc1nccs1)CC31CN(C(C)=O)C1 do in these assays?
ERAP1 inh: -6; rRNA inh HTS: 4; E-sel inducer: 0; AF4-AF9 inh: -11; S100A4 MyoIIA: -58

Results for CC(=O)Nc1ccc(/C(C)=N/NC(=O)c2ccc(CN3CCOCC3)cc2)cc1 ?
ERAP1 inh: -1; rRNA inh HTS: 6; E-sel inducer: 1; AF4-AF9 inh: -1; S100A4 MyoIIA: -5; SIRT5 block: 35*

Results for COc1ccc(S(=O)(=O)N(C)C[C@H]2Oc3ccc(NC(=O)Nc4ccc(C(F)(F)F)cc4)cc3C(=O)N([C@@H](C)CO)C[C@@H]2C)cc1 ?
rRNA inh HTS: 3; E-sel inducer: 1

How did COc1ccc(C(=O)N/N=C/c2sc(N3CCOCC3)nc2-c2ccccc2)cc1OC do in these assays?
ERAP1 inh: -4; rRNA inh HTS: -5; E-sel inducer: 2; AF4-AF9 inh: 27*; S100A4 MyoIIA: -5; SIRT5 block: 1

Results for CCOc1ccc(C(=O)Nc2cccc3cccnc23)cc1 ?
ERAP1 inh: 1; rRNA inh HTS: 8; AF4-AF9 inh: 3; S100A4 MyoIIA: 1; SIRT5 block: -1

How did CCC(=O)N(C)C[C@H]1Oc2cc(C#C[C@@H](C)O)ccc2S(=O)(=O)N([C@H](C)CO)C[C@@H]1C do in these assays?
rRNA inh HTS: -11

Results for Oc1cc(-c2cccnc2)cc2cccnc12 ?
ERAP1 inh: -2; rRNA inh HTS: -18; E-sel inducer: 0; AF4-AF9 inh: 26*; S100A4 MyoIIA: 0

Results for CCC(=O)N1CC2(CN(Cc3ccccc3Cl)C2)c2c([nH]c3cc(OC)ccc23)[C@H]1CO ?
ERAP1 inh: 0; rRNA inh HTS: -55; E-sel inducer: 0; AF4-AF9 inh: 30*; S100A4 MyoIIA: -1; SIRT5 block: -2

What do the screens show for `C[C@H]1CN([C@@H](C)CO)C(=O)c2cccc(NC(=O)NC3CCCCC3)c2O[C@@H]1CN(C)S(=O)(=O)c1cn(C)cn1`?
ERAP1 inh: 0; rRNA inh HTS: 2; E-sel inducer: 0; AF4-AF9 inh: -9; S100A4 MyoIIA: -1; SIRT5 block: -2

How did C/C=C/c1ccc([C@@H]2[C@H](CO)N(S(C)(=O)=O)C23CN(C(=O)CC)C3)cc1 do in these assays?
ERAP1 inh: 0; rRNA inh HTS: -2; E-sel inducer: 0; AF4-AF9 inh: 2; S100A4 MyoIIA: 5; SIRT5 block: 0

What do the screens show for `O=C(C1CCC1)N1CC2(C1)[C@H](c1ccccc1)[C@@H](CO)N2CCC(F)(F)F`?
ERAP1 inh: -1; rRNA inh HTS: 0; E-sel inducer: 0; AF4-AF9 inh: 0; S100A4 MyoIIA: 24; SIRT5 block: -2

What do the screens show for `O=C(C[C@@H]1C[C@H]2c3cc(NC(=O)C4CCC4)ccc3O[C@H]2[C@@H](CO)O1)NCc1cc(F)ccc1F`?
ERAP1 inh: 1; rRNA inh HTS: 0; E-sel inducer: 0; AF4-AF9 inh: -3; S100A4 MyoIIA: 44; SIRT5 block: 7

Results for C[C@H]1CCCCO[C@H](CN(C)C(=O)c2ccccc2)[C@@H](C)CN([C@@H](C)CO)C(=O)c2cc(NC(=O)Nc3ccccc3)ccc2O1 ?
ERAP1 inh: -7; rRNA inh HTS: -3; AF4-AF9 inh: -6; S100A4 MyoIIA: -3; SIRT5 block: 6
